Laboratory results reported in ChEMBL document CHEMBL1770136, “A class of novel N-isoquinoline-3-carbonyl-L-amino acid benzylesters: synthesis, anti-tumor evaluation and 3D QSAR analysis” (Eur J Med Chem, 2011).

How the values were obtained:
[1] = Apparent permeability from basolateral to apical side of human Caco2 cells up to 120 mins by HPLC analysis; assay type: ADME, cell-based; conditions: Caco-2
Method in brief: (§1)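 Caco-2 monolayers on polycarbonate transwell filters, TEER about 700 Ω cm², rechecked after each test. Compounds in HBSS at final 4 mM on the donor side, 37 °C. Receiver side sampled at 30, 60, 90 and 120 min and measured by HPLC. Papp = dQ/dt·1/(A·C0), area 1 cm²; n = 4.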

HeLa = test: Antiproliferative activity against human HeLa cells after 48 hrs by MTT assay; assay type: functional, cell-based
Method in brief: (§2)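 MTT assay in 96-well cultures; HL-60 or HeLa cells at 1×10^4/ml in RPMI-1640 with 10% FCS, penicillin and streptomycin, 37 °C, 5% CO2. After 24 h, medium renewed with compound (final 1 mM to 1 nM) for 48 h, then renewed again for 4 h. Residue dissolved in DMSO, absorbance read; inhibition = (C−T)/C, IC50 computed.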

HL-60 = test: Antiproliferative activity against human HL60 cells after 48 hrs by MTT assay; assay type: functional, cell-based; conditions: HL-60, 48 h; method in brief: as §2
CCRF S-180 [2] = test: Antitumor activity against mouse S180 cells xenografted in ICR mouse assessed as tumor growth inhibition at 100 umol/kg/day, ip qd for 7 days measured 24 hrs after last dose relative to control; assay type: functional; conditions: CCRF S-180, ip
Method in brief: (§3)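 Male ICR mice, 10–12 weeks old. S180 cells from serially passaged ascites; 1×10^7 viable cells in 0.2 ml saline injected subcutaneously at right oxter. Dosing began 24 h later, 10 per group. Daily i.p. dose of 100 µmol/kg in 0.2 ml saline for 7 days; saline and i.p. cytarabine as controls. Tumors excised and weighed 24 h after last dose; inhibition calculated versus saline group.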

[3] = Apparent permeability from apical to basolateral side of human Caco2 cells up to 120 mins by HPLC analysis; assay type: ADME, cell-based; conditions: Caco-2; method in brief: as §1
CCRF S-180 [4] = test: Antitumor activity against mouse S180 cells xenografted in ICR mouse assessed as decrease of tumor weight at 10 umol/kg, po qd for 7 days measured 24 hrs after last dose; assay type: functional
Method in brief: (§4)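 S180 solid tumors started as 1×10^7 ascites-derived cells s.c. in male ICR mice, 10–12 weeks old. From 24 h, oral doses of 1, 10 or 100 µmol/kg/day in 0.2 ml saline for 7 days; oral saline negative control, i.p. cytarabine 100 µmol/kg positive control. Tumors weighed 24 h after last dose; n = 12 per table footnote.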

CCRF S-180 [5] = test: Antitumor activity against mouse S180 cells xenografted in ICR mouse assessed as decrease of tumor weight at 1 umol/kg, po qd for 7 days measured 24 hrs after last dose; assay type: functional; method in brief: as §4
CCRF S-180 [6] = test: Antitumor activity against mouse S180 cells xenografted in ICR mouse assessed as decrease of tumor weight at 100 umol/kg, po qd for 7 days measured 24 hrs after last dose; assay type: functional; method in brief: as §4
[7] = Acute toxicity in ICR mouse assessed as mouse survival at 540 mg/kg, po; assay type: organism-based; set-up: dose 540 mg/kg, route oral; conditions: in vivo, read-out: Activity
Method in brief: (§5)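 Healthy mice were given the compound orally at 15, 90 and 540 mg/kg and observed for 7 days for neurotoxic signs (tremor, twitch, jumping, tetanus, supination) and for deaths. Organs were examined by necropsy on day 7.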

Mus musculus [8] = test: Neurotoxicity in ICR mouse assessed as neurotoxic behavior at 15 to 540 mg/kg, po after 7 days; assay type: toxicity, organism-based; set-up: dose 15-540 mg/kg, route oral; conditions: in vivo, 168 h; method in brief: as §5
Mus musculus [9] = test: Acute toxicity in ICR mouse assessed as changes in organs at 15 to 540 mg/kg, po after 7 days by necropsy analysis; assay type: organism-based; set-up: dose 15-540 mg/kg, route oral; conditions: in vivo, 168 h; method in brief: as §5
[10] = Acute toxicity in po dosed ICR mouse assessed as changes in organs after 7 days by necropsy analysis; assay type: organism-based; conditions: in vivo; method in brief: as §5
CCRF S-180 [11] = test: Antitumor activity against mouse S180 cells xenografted in ICR mouse assessed as decrease of tumor weight at 100 umol/kg, ip qd for 7 days measured 24 hrs after last dose; assay type: functional; method in brief: as §3

Structure (SMILES): O=C(O)c1cc2ccccc2cn1
- Papp B→A at 2 h [1]: 9.28 ×10⁻⁶ cm/s
- IC50 (HeLa): 1320 nM
- IC50 (HL-60): 949 nM
- inhibition in vivo at 100 µmol/kg (CCRF S-180 [2]): 11.5%
- Papp A→B at 2 h [3]: 9.47 ×10⁻⁶ cm/s

Structure (SMILES): C[C@H](NC(=O)c1cc2ccccc2cn1)C(=O)OCc1ccccc1
- IC50 (HeLa): 154 nM
- IC50 (HL-60): 84.8 nM
- inhibition in vivo at 100 µmol/kg (CCRF S-180 [2]): 40.6%

Structure (SMILES): CC(C)[C@H](NC(=O)c1cc2ccccc2cn1)C(=O)OCc1ccccc1
- IC50 (HeLa): 118 nM
- IC50 (HL-60): 78.9 nM
- inhibition in vivo at 100 µmol/kg (CCRF S-180 [2]): 29.7%

Structure (SMILES): CC[C@@H](C)[C@H](NC(=O)c1cc2ccccc2cn1)C(=O)OCc1ccccc1
- IC50 (HeLa): 185 nM
- IC50 (HL-60): 96.3 nM
- inhibition in vivo at 100 µmol/kg (CCRF S-180 [2]): 20.9%

Structure (SMILES): O=C(N[C@@H](Cc1c[nH]c2ccccc12)C(=O)OCc1ccccc1)c1cc2ccccc2cn1
- IC50 (HeLa): 396 nM
- IC50 (HL-60): 66.1 nM
- inhibition in vivo at 100 µmol/kg (CCRF S-180 [2]): 36.9%

Structure (SMILES): O=C(N[C@@H](CO)C(=O)OCc1ccccc1)c1cc2ccccc2cn1
- IC50 (HeLa): 135 nM
- IC50 (HL-60): 70.4 nM
- inhibition in vivo at 100 µmol/kg (CCRF S-180 [2]): 40.4%

Structure (SMILES): O=C(N[C@@H](Cc1ccc(O)cc1)C(=O)OCc1ccccc1)c1cc2ccccc2cn1
- IC50 (HeLa): 508 nM
- IC50 (HL-60): 99.9 nM
- inhibition in vivo at 100 µmol/kg (CCRF S-180 [2]): 28%

Structure (SMILES): O=C(OCc1ccccc1)[C@@H]1CCCN1C(=O)c1cc2ccccc2cn1
- IC50 (HeLa): 87.7 nM
- Activity (CCRF S-180 [4]): 1.243 g
- IC50 (HL-60): 53.4 nM
- inhibition in vivo at 100 µmol/kg (CCRF S-180 [2]): 44.5%
- Activity (CCRF S-180 [5]): 1.661 g
- Activity (CCRF S-180 [6]): 1.021 g

Structure (SMILES): NC(=O)CC[C@H](NC(=O)c1cc2ccccc2cn1)C(=O)OCc1ccccc1
- IC50 (HeLa): 181 nM
- IC50 (HL-60): 44.5 nM
- inhibition in vivo at 100 µmol/kg (CCRF S-180 [2]): 11.9%

Structure (SMILES): O=C(N[C@@H](Cc1c[nH]cn1)C(=O)OCc1ccccc1)c1cc2ccccc2cn1
- IC50 (HeLa): 263 nM
- IC50 (HL-60): 87.6 nM
- inhibition in vivo at 100 µmol/kg (CCRF S-180 [2]): 24.3%

Structure (SMILES): NCCCC[C@H](NC(=O)c1cc2ccccc2cn1)C(=O)OCc1ccccc1
- IC50 (HeLa): 196 nM
- IC50 (HL-60): 68.2 nM
- inhibition in vivo at 100 µmol/kg (CCRF S-180 [2]): 17.1%

Structure (SMILES): O=C(C[C@H](NC(=O)c1cc2ccccc2cn1)C(=O)OCc1ccccc1)OCc1ccccc1
- IC50 (HeLa): 411 nM
- IC50 (HL-60): 74 nM
- inhibition in vivo at 100 µmol/kg (CCRF S-180 [2]): 37.5%

Structure (SMILES): O=C(CC[C@H](NC(=O)c1cc2ccccc2cn1)C(=O)OCc1ccccc1)OCc1ccccc1
- IC50 (HeLa): 214 nM
- IC50 (HL-60): 83.6 nM
- inhibition in vivo at 100 µmol/kg (CCRF S-180 [2]): 25.2%

Structure (SMILES): O=C(N[C@@H](Cc1ccccc1)C(=O)OCc1ccccc1)c1cc2ccccc2cn1
- IC50 (HeLa): 151 nM
- IC50 (HL-60): 91.8 nM
- inhibition in vivo at 100 µmol/kg (CCRF S-180 [2]): 30.1%

Structure (SMILES): C[C@H](O)[C@H](NC(=O)c1cc2ccccc2cn1)C(=O)OCc1ccccc1
- Papp B→A at 2 h [1]: 7.05 ×10⁻⁶ cm/s
- IC50 (HeLa): 98.7 nM
- survival [7]: 100%
- Activity (CCRF S-180 [4]): 1.184 g
- Activity (Mus musculus [8]): Non-toxic
- IC50 (HL-60): 62.2 nM
- Activity (Mus musculus [9]): Non-toxic
- LD50 at 168 h [10]: > 540 mg/kg
- inhibition in vivo at 100 µmol/kg (CCRF S-180 [2]): 54.4%
- Papp A→B at 2 h [3]: 18.6 ×10⁻⁶ cm/s
- Activity (CCRF S-180 [5]): 1.315 g
- Activity (CCRF S-180 [6]): 0.802 g

Structure (SMILES): CSCC[C@H](NC(=O)c1cc2ccccc2cn1)C(=O)OCc1ccccc1
- IC50 (HeLa): 309 nM
- IC50 (HL-60): 44.9 nM
- inhibition in vivo at 100 µmol/kg (CCRF S-180 [2]): 39.6%

Structure (SMILES): O=C(CNC(=O)c1cc2ccccc2cn1)OCc1ccccc1
- IC50 (HeLa): 195 nM
- IC50 (HL-60): 57.4 nM
- inhibition in vivo at 100 µmol/kg (CCRF S-180 [2]): 16.1%

Structure (SMILES): CC(C)C[C@H](NC(=O)c1cc2ccccc2cn1)C(=O)OCc1ccccc1
- Papp B→A at 2 h [1]: 7.12 ×10⁻⁶ cm/s
- IC50 (HeLa): 111 nM
- survival [7]: 100%
- Activity (CCRF S-180 [4]): 1.011 g
- Activity (Mus musculus [8]): Non-toxic
- IC50 (HL-60): 72.8 nM
- Activity (Mus musculus [9]): Non-toxic
- LD50 at 168 h [10]: > 540 mg/kg
- inhibition in vivo at 100 µmol/kg (CCRF S-180 [2]): 47.1%
- Papp A→B at 2 h [3]: 17.2 ×10⁻⁶ cm/s
- Activity (CCRF S-180 [5]): 1.298 g
- Activity (CCRF S-180 [6]): 0.938 g

Structure (SMILES): NC(=O)C[C@H](NC(=O)c1cc2ccccc2cn1)C(=O)OCc1ccccc1
- IC50 (HeLa): 216 nM
- IC50 (HL-60): 86.9 nM
- inhibition in vivo at 100 µmol/kg (CCRF S-180 [2]): 36.7%

Structure (SMILES): Nc1ccn([C@@H]2O[C@H](CO)[C@@H](O)[C@@H]2O)c(=O)n1 [CYTARABINE]
- Activity (CCRF S-180 [11]): 0.814 g
- inhibition in vivo at 100 µmol/kg (CCRF S-180 [2]): 54.8%
